Shown are actives, neighbours in structure and some others; about 2.1% of the full set was active somewhere.
SUMO Mot1 rescue – blocks SUMOylation pathway, rescuing yeast Mot1-301 growth | S. cerevisiae Mot1-301 growth rescue, ATP luminescence, 38.5C; percent above DMSO median, 100 means doubled | growth rescue, % at 18.8 µM | 320,000 tested, 1% active;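 active = every valid replicate shows activation above 250% relative to neutral control wells; inactive = the rest, any valid replicate at or below 250%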;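 note: OY570 slx delta 5 strain wells were the positive control but not used for scaling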
ARFGAP1 inh – inhibitors of rat ARFGAP1. Arfgap1-stimulated ARF1 GTP hydrolysis, GDP FP detection. 360,000 tested, 0.26% active. inhibition, % at 16.5 µM;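 active = inhibition above a per-plate limit, mean inhibition of low control wells plus 3 SD, cut at about 25% in these data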;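 note: 0% = DMSO wells with enzyme and 100% = wells lacking Arfgap1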
Target sequence (Q62848 1-136 limits assumed): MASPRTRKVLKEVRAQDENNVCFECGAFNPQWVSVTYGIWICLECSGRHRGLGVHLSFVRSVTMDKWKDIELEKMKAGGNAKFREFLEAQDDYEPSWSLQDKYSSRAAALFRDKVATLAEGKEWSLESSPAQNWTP
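System: truncated rat Arfgap1 GAP domain / Medium: HEPES-based buffer, pH 7.5 / Also added: N-terminally truncated human ARF1-GTP substrate / Incubation: enzyme reaction 120 min at 25 °C after 20 min preincubation / Measured by: FP of antibody-bound GDP Alexa 633 tracer, ex 620/em 688 nm / Replicates: singlicate, each compound tested once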
A3A deaminase – blocks human APOBEC3A ssDNA deamination | P31941 | recombinant A3A, FAM/TAMRA ssDNA deamination fluorescence | inhibition, % at 20 µM | 330,000 tested, 0.41% active | AID 493011;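 active = at least 40% inhibition at 20 µM here, with at most 30% in a related deaminase screen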;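 note: plate controls were A3A with DMSO for no effect and wells lacking A3A enzyme for full effect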
Target sequence (P31941 whole entry, looked up): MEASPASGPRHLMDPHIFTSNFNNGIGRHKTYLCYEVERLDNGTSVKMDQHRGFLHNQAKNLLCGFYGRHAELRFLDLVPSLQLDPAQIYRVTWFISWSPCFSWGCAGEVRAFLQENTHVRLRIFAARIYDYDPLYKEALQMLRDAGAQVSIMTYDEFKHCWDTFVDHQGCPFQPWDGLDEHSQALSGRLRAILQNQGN
C2C12 statin – suppression of simvastatin myotoxicity | rescue of ATP level, % at 7.49 µM | AID 602340 | C2C12 myotubes + simvastatin, ATP luminescence, 48 h; scaled: DMSO 0, geranylgeraniol control 100 | 330,000 tested, 0.78% active;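 active = mean ATP rescue above about 67%, or every replicate alone reaching that limit, limit read from the data, passing the limit was not always enough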;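 note: myotubes were challenged with 10 µM simvastatin during compound exposure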
A3G deaminase – inhibitors of human APOBEC3G DNA deaminase. AID 493012. inhibition, % at 20 µM. Q9HC16. recombinant A3G, ssDNA deamination FAM/TAMRA fluorescence. 330,000 tested, 0.28% active;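 active = inhibition of at least 40% at 20 µM, with no more than 30% in the related APOBEC3A deaminase screen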;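 note: plate controls were DMSO wells with A3G for no effect and wells lacking A3G enzyme for full effect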
ASAP1 GAP inh – inhibitors of human ASAP1 ArfGAP activity. AID 624377. ASAP1-stimulated ARF1 GTP hydrolysis, GDP FP detection. 360,000 tested, 0.19% active. inhibition, % at 16.5 µM; in the data active = inhibition above about 25%;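 note: 0% = vehicle with enzyme and substrate and 100% = no enzyme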
APOBEC3A confirm – APOBEC3A (human) deaminase inhibition, confirmed | recombinant A3A, ssDNA deaminase UDG fluorescence assay | 1,400 tested, 63% active | shares compounds with A3A deaminase | inhibition, % at 20 µM | AID 493151;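 active = inhibition reaching a set limit, 80% of the first screen's cutoff, at 20 µM in any replicate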;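 note: plate controls were DMSO wells with A3A for no effect and wells lacking A3A enzyme for full effect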
UDG ctr A3A – UDG inhibition in APOBEC3A counter-screen; shares compounds with A3A deaminase; UDG counterscreen, FAM/TAMRA uracil oligo fluorescence; inhibition, % at 20 µM; 1,000 tested, under 10 active; AID 504714; call rule not given here
Active calls of the source: *; . = no result given.

SMILES	SUMO Mot1 rescue	ARFGAP1 inh	A3A deaminase	C2C12 statin	A3G deaminase	ASAP1 GAP inh	APOBEC3A confirm	UDG ctr A3A
COCCNc1nc(NCCCN2CCCC2=O)c2sc(-c3ccccc3)cc2n1	.	2	.	1	.	19	.	.
O=C(Nc1cc2c(cc1Br)OCCCO2)c1ccccc1	7	23	55*	.	2	1	1	.
CC(=O)Cn1cnc2c(sc3nc(C)cc(C)c32)c1=O	-17	3	1	-4	11	-9	.	.
COC(=O)C1=C(C)N(Cc2ccccc2)C(=NCc2ccccc2)N[C@H]1c1ccccc1	-28	11	32	-27	4	-2	.	.
Cc1ccc(N2C(SCC(=O)O)=NC(=Nc3cccc(C)c3)C23CCCC3)cc1	-14	8	44*	7	5	-6	15*	-2
C[n+]1cccc(C(=O)Nc2ccccc2)c1	-8	-7	70*	7	18	-5	57*	-2
Cc1ccc(O)c(C2=NNC(c3ccc(Cl)cc3)C2)c1 (centres undefined)	26	6	-9	.	-9	1	.	.
CCC(=O)c1ccc(OCC(=O)Nc2cc(S(=O)(=O)N3CCCCC3)ccc2N2CCN(CC)CC2)cc1	540	6	55*	-7	13	10	66*	-2
O=C(COC(=O)C1COc2ccccc2O1)NC(=O)NC1CCCCC1 (centres undefined)	9	-6	2	-1	-1	7	.	.
O=C(C1COc2ccccc2O1)N1CCc2ccccc21 (centres undefined)	64	9	43*	24	15	0	36*	1
O=C(C[C@@H]1C=C[C@@H](NS(=O)(=O)c2ccc(F)cc2)[C@H](CO)O1)NCCN1CCCCC1	.	.	.	-6	.	.	.	.
CC(C)c1ccc(N(CC(=O)NN=C2CCN(C)CC2)S(=O)(=O)c2ccccc2)cc1	-13	-10	65*	-1	-4	-4	3	7
O=C(O)C1C2C=CC(C2)C1C(=O)N1CCN(C/C=C/c2ccccc2)CC1 (centres undefined)	1	8	47*	-8	0	-11	1	.
CCCC(=O)Nc1ccc2c(c1)C(=O)N(C)[C@H]1CC[C@@H](CC(=O)NCc3ccccc3F)O[C@H]1CO2	.	.	.	-15	.	.	.	.
COc1ccc(N(CC(=O)NN=C2CCCC2)S(=O)(=O)c2ccccc2)cc1	-25	-4	-2	-8	-5	8	.	.
Cc1cccc(N(C(=O)CS(=O)CC(=O)Nc2ccc3c(c2)OCO3)C(C)C(=O)NC2CCCC2)c1C (centres undefined)	11	-11	6	.	-5	4	.	.
COc1ccccc1CNC(=O)C[C@H]1CC[C@H]2[C@@H](COC[C@@H](O)CN2C(=O)Nc2ccc(Cl)cc2)O1	.	.	.	-14	.	.	.	.
CCC(=O)N(C)C[C@@H]1Oc2ncc(-c3ccc(F)cc3)cc2C(=O)N([C@@H](C)CO)C[C@H]1C	.	.	.	0	.	.	.	.
N#Cc1ccccc1NC(=O)CSc1ccc([N+](=O)[O-])cn1	-12	10	1	-14	-6	-5	.	.
CC(C)CN(C(=O)CCCc1nc2ccccc2c(=O)[nH]1)c1c(N)n(Cc2ccccc2)c(=O)[nH]c1=O	73	-3	42*	-18	4	4	2	.
CN(C)c1cccc(NC2=CC(=[N+]3CCOCC3)CC(C)(C)C2)c1	24	-3	41*	.	18	2	18	.
CCN1C(=NCCCOC(C)C)N[C@@H](CCc2ccccc2)[C@H](C(=O)NCCCOC(C)C)[C@H]1C	-1	-11	42*	-105	9	7	58*	-2
CO[C@H]1CN(C)C(=O)c2cc(NC(=O)c3cc(C)on3)ccc2OC[C@H](C)N(C(=O)C2CC2)C[C@@H]1C	.	.	.	-6	.	.	.	.
O=C(CCc1ccccc1)Nc1ncn[nH]1	4	3	94*	-20	-7	-2	7	3
COc1ccc(OC)c(Nc2nnc(C)c(=O)[nH]2)c1	10	-7	-1	.	-6	7	.	.
SMILES	SUMO Mot1 rescue	ARFGAP1 inh	A3A deaminase	C2C12 statin	A3G deaminase	ASAP1 GAP inh	APOBEC3A confirm	UDG ctr A3A
C=CCN=C1N[C@@H](c2ccccc2)C(C(=O)OC)=C(C)N1CCOC	-20	2	51*	4	6	3	71*	-4
O=C(NCc1ccco1)c1ccc(F)c(S(=O)(=O)N2CCCCC2)c1	-12	-6	-4	.	-9	-5	.	.
Cc1ccc(CN2CCN(/N=C/c3cc(Br)cc(Br)c3O)CC2)cc1	326	7	3	.	-12	5	.	.
CC(=O)C[C@@H](O)CC(=O)[C@H]1OC(=O)CCCCCc2ccccc21	-16	5	-6	8	-7	-13	.	.
Cc1cc(C)nc(/N=C2/NC(=O)CS2)n1	-4	-12	64*	-12	-1	-1	-4	3
CCCNC(=O)[C@H]1[C@H](CO)[C@H]2Cn3c(cccc3=O)[C@@H]1N2C(=O)C1CCC1	.	.	.	5	.	.	.	.
Cc1ccn(CCC(=O)N2CCc3ccccc32)n1	3	21	91*	-2	-2	12	-8	-1
Cc1ccc(CN(C(=O)c2ccco2)C(C(=O)NC2CCCC2)c2cccnc2)cc1 (centres undefined)	6	5	-3	2	-2	11	.	.
Cc1ccc2c(c1)N(C)/C(=C/c1cccc[n+]1CCO)S2	-2	-2	48*	-50	16	-8	83*	2
Cc1nnc(SC(C)C(=O)Nc2nccs2)s1 (centres undefined)	5	2	71*	1	5	11	13	.
CC=Cc1ccc2n(c1=O)C[C@@H]1[C@@H](CO)[C@H](C(=O)NCC(F)(F)F)[C@H]2N1C(=O)C1CCCCC1 (mixture of isomers)	.	.	.	1	.	.	.	.
